In ChEMBL document CHEMBL1154778, “Synthesis and biological evaluation of C-5 methyl substituted 4-arylthio and 4-aryloxy-3-Iodopyridin-2(1H)-one type anti-HIV agents” (J Med Chem, 2009):

Tested on: Human immunodeficiency virus 1
Experiment: Antiviral activity against HIV1 HXB2 harboring Y181C mutant reverse transcriptase infected in human MT4 cells after 5 days by MTT assay
Format: functional, organism-based
Conditions: Human immunodeficiency virus 1, HXB2, MT4, 120 h
In short: (§1)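 Mutant viruses were made by recombining the mutant PR-RT sequence into a PR-RT-deleted HIV-1 HXB2 proviral clone. MT4 cells were grown in RPMI 1640 with 10% FCS and antibiotics. Virus at 200 CCID50/well and 30000 cells/well were incubated with varied compound concentrations for 5 days at 37 °C, 5% CO2. MTT viability gave IC50, the concentration giving 50% infection versus the drug-free control.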

Compound | IC50
Cc1cc(C)cc(Sc2c(CSCCc3cnccn3)c(C)[nH]c(=O)c2I)c1 | 31.6 nM
Cc1cc(C)cc(Oc2c(Cn3cncc3C)c(C)[nH]c(=O)c2I)c1 | 31.6 nM
COCC1CN(Cc2c(C)[nH]c(=O)c(I)c2Sc2cc(C)cc(C)c2)CCO1 (stereo not drawn) | 25.1 nM
Cc1cc(C)cc(Sc2c(Cc3ccc[nH]3)c(C)[nH]c(=O)c2I)c1 | 10 nM
Cc1cc(C)cc(Sc2c(Cn3nc(C)nc3C)c(C)[nH]c(=O)c2I)c1 | 39.8 nM
Cc1cc(C)cc(Sc2c(Cn3cnc(C)n3)c(C)[nH]c(=O)c2I)c1 | 15.8 nM
Cc1cc(C)cc(Oc2c(CN3CC=CC3)c(C)[nH]c(=O)c2I)c1 | 50.1 nM
CCS(=O)(=O)Cc1c(C)[nH]c(=O)c(I)c1Oc1cc(C)cc(C)c1 | 158 nM
CCOC(=O)CC1CN(Cc2c(C)[nH]c(=O)c(I)c2Sc2cc(C)cc(C)c2)CCO1 (stereo not drawn) | 25.1 nM
Cc1cc(C)cc(Sc2c(CN)c(C)[nH]c(=O)c2I)c1 | 794 nM
CNC(=O)CSCc1c(C)[nH]c(=O)c(I)c1Oc1cc(C)cc(C)c1 | 19.9 nM
Cc1cc(C)cc(Sc2c(Cn3cccc3)c(C)[nH]c(=O)c2I)c1 | 31.6 nM
Cc1cc(C)cc(Sc2c(Cn3ccnn3)c(C)[nH]c(=O)c2I)c1 | 10 nM
Cc1cc(C)cc(Sc2c(CN(C)CCC#N)c(C)[nH]c(=O)c2I)c1 | 63 nM
Cc1cc(C)cc(Oc2c(Cn3ccc(N)n3)c(C)[nH]c(=O)c2I)c1 | 39.8 nM
Cc1cc(C)cc(Sc2c(Cn3nc(-c4ccco4)nc3C)c(C)[nH]c(=O)c2I)c1 | 31.6 nM
Cc1cc(C)cc(Sc2c(CN3CCOC(CC#N)C3)c(C)[nH]c(=O)c2I)c1 (stereo not drawn) | 25.1 nM

Tested on: Human immunodeficiency virus 1
Experiment: Antiviral activity against HIV1 HXB2 harboring K103N mutant reverse transcriptase infected in human MT4 cells after 5 days by MTT assay
Format: functional, organism-based
Conditions: Human immunodeficiency virus 1, HXB2, MT4, 120 h
In short: as §1

Compound | IC50
Cc1cc(C)cc(Sc2c(CSCCc3cnccn3)c(C)[nH]c(=O)c2I)c1 | 5.01 nM
Cc1cc(C)cc(Oc2c(Cn3cncc3C)c(C)[nH]c(=O)c2I)c1 | 10 nM
COCC1CN(Cc2c(C)[nH]c(=O)c(I)c2Sc2cc(C)cc(C)c2)CCO1 (stereo not drawn) | 1 nM
Cc1cc(C)cc(Sc2c(Cc3ccc[nH]3)c(C)[nH]c(=O)c2I)c1 | 0.5 nM
Cc1cc(C)cc(Sc2c(Cn3nc(C)nc3C)c(C)[nH]c(=O)c2I)c1 | 31.6 nM
Cc1cc(C)cc(Sc2c(Cn3cnc(C)n3)c(C)[nH]c(=O)c2I)c1 | 1.99 nM
Cc1cc(C)cc(Oc2c(CN3CC=CC3)c(C)[nH]c(=O)c2I)c1 | 7.94 nM
CCS(=O)(=O)Cc1c(C)[nH]c(=O)c(I)c1Oc1cc(C)cc(C)c1 | 39.8 nM
CCOC(=O)CC1CN(Cc2c(C)[nH]c(=O)c(I)c2Sc2cc(C)cc(C)c2)CCO1 (stereo not drawn) | 0.62 nM
Cc1cc(C)cc(Sc2c(CN)c(C)[nH]c(=O)c2I)c1 | 158 nM
CNC(=O)CSCc1c(C)[nH]c(=O)c(I)c1Oc1cc(C)cc(C)c1 | 3.98 nM
Cc1cc(C)cc(Sc2c(Cn3cccc3)c(C)[nH]c(=O)c2I)c1 | 1 nM
Cc1cc(C)cc(Sc2c(Cn3ccnn3)c(C)[nH]c(=O)c2I)c1 | 1 nM
Cc1cc(C)cc(Sc2c(CN(C)CCC#N)c(C)[nH]c(=O)c2I)c1 | 6.3 nM
Cc1cc(C)cc(Oc2c(Cn3ccc(N)n3)c(C)[nH]c(=O)c2I)c1 | 39.8 nM
Cc1cc(C)cc(Sc2c(Cn3nc(-c4ccco4)nc3C)c(C)[nH]c(=O)c2I)c1 | 12.5 nM
Cc1cc(C)cc(Sc2c(CN3CCOC(CC#N)C3)c(C)[nH]c(=O)c2I)c1 (stereo not drawn) | 1 nM

Tested on: Human immunodeficiency virus 1
Experiment: Antiviral activity against HIV-1 LAI harboring wild type reverse transcriptase infected in human MT4 cells after 5 days by MTT assay
Format: functional, organism-based
Conditions: Human immunodeficiency virus 1, LAI, MT4, 120 h
In short: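 MT4 cells were kept in RPMI 1640 with 10% fetal calf serum and antibiotics at 37 °C, 5% CO2. A range of compound concentrations was incubated with HIV-1 LAI at 200 CCID50/well and 30000 MT4 cells/well for 5 days at 37 °C. Cell viability was read by MTT, and IC50 was the concentration giving 50% infection versus the drug-free control.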

Compound | IC50
Cc1cc(C)cc(Sc2c(Cn3ccnc3C#N)c(C)[nH]c(=O)c2I)c1 | 1 nM
Cc1cc(C)cc(Oc2c(CN3CCCC(C(N)=O)C3)c(C)[nH]c(=O)c2I)c1 (stereo not drawn) | 10 nM
Cc1cc(C)cc(Oc2c(Cn3ccnc3Br)c(C)[nH]c(=O)c2I)c1 | 7.9 nM
Cc1cc(C)cc(Sc2c(CSCCc3cnccn3)c(C)[nH]c(=O)c2I)c1 | 1.99 nM
Cc1cc(C)cc(Oc2c(Cn3cncc3C)c(C)[nH]c(=O)c2I)c1 | 5.01 nM
COCC1CN(Cc2c(C)[nH]c(=O)c(I)c2Sc2cc(C)cc(C)c2)CCO1 (stereo not drawn) | 1.25 nM
Cc1cc(C)cc(Sc2c(Cc3ccc[nH]3)c(C)[nH]c(=O)c2I)c1 | 3.98 nM
Cc1cc(C)cc(Sc2c(Cn3nc(C)nc3C)c(C)[nH]c(=O)c2I)c1 | 3.16 nM
Cc1cc(C)cc(Sc2c(Cn3cnc(C)n3)c(C)[nH]c(=O)c2I)c1 | 0.79 nM
Cc1cc(C)cc(Oc2c(CN3CC=CC3)c(C)[nH]c(=O)c2I)c1 | 3.98 nM
CCS(=O)(=O)Cc1c(C)[nH]c(=O)c(I)c1Oc1cc(C)cc(C)c1 | 7.94 nM
CCOC(=O)CC1CN(Cc2c(C)[nH]c(=O)c(I)c2Sc2cc(C)cc(C)c2)CCO1 (stereo not drawn) | 2.51 nM
Cc1cc(C)cc(Sc2c(CN)c(C)[nH]c(=O)c2I)c1 | 19.9 nM
CNC(=O)CSCc1c(C)[nH]c(=O)c(I)c1Oc1cc(C)cc(C)c1 | 1.58 nM
Cc1cc(C)cc(Sc2c(Cn3cccc3)c(C)[nH]c(=O)c2I)c1 | 2.51 nM
Cc1cc(C)cc(Sc2c(Cn3ccnn3)c(C)[nH]c(=O)c2I)c1 | 1.99 nM
Cc1cc(C)cc(Sc2c(Cn3cccc3C#N)c(C)[nH]c(=O)c2I)c1 | 1 nM
Cc1cc(C)cc(Sc2c(CN(C)CCC#N)c(C)[nH]c(=O)c2I)c1 | 2.51 nM
CCOC(=O)CSCc1c(C)[nH]c(=O)c(I)c1Oc1cc(C)cc(C)c1 | 10 nM
Cc1cc(C)cc(Oc2c(Cn3ccc(N)n3)c(C)[nH]c(=O)c2I)c1 | 7.9 nM
Cc1cc(C)cc(Sc2c(Cn3nc(-c4ccco4)nc3C)c(C)[nH]c(=O)c2I)c1 | 1.99 nM
Cc1cc(C)cc(Sc2c(CN3CCOC(CC#N)C3)c(C)[nH]c(=O)c2I)c1 (stereo not drawn) | 1.58 nM
Cc1cc(C)cc(Sc2c(CN3CCN(C(=O)c4ccco4)CC3)c(C)[nH]c(=O)c2I)c1 | 10 nM
Cc1cc(C)cc(Oc2c(Cn3ncc4ccccc43)c(C)[nH]c(=O)c2I)c1 | 7.9 nM

Tested on: Human immunodeficiency virus 1
Experiment: Antiviral activity against HIV1 HXB2 harboring Y188L mutant reverse transcriptase infected in human MT4 cells after 5 days by MTT assay
Format: functional, organism-based
Conditions: Human immunodeficiency virus 1, HXB2, MT4, 120 h
In short: as §1

Compound | IC50
Cc1cc(C)cc(Sc2c(CSCCc3cnccn3)c(C)[nH]c(=O)c2I)c1 | 199 nM
Cc1cc(C)cc(Oc2c(Cn3cncc3C)c(C)[nH]c(=O)c2I)c1 | 125 nM
COCC1CN(Cc2c(C)[nH]c(=O)c(I)c2Sc2cc(C)cc(C)c2)CCO1 (stereo not drawn) | 125 nM
Cc1cc(C)cc(Sc2c(Cc3ccc[nH]3)c(C)[nH]c(=O)c2I)c1 | 50.1 nM
Cc1cc(C)cc(Sc2c(Cn3nc(C)nc3C)c(C)[nH]c(=O)c2I)c1 | 158 nM
Cc1cc(C)cc(Sc2c(Cn3cnc(C)n3)c(C)[nH]c(=O)c2I)c1 | 100 nM
Cc1cc(C)cc(Oc2c(CN3CC=CC3)c(C)[nH]c(=O)c2I)c1 | 125 nM
CCS(=O)(=O)Cc1c(C)[nH]c(=O)c(I)c1Oc1cc(C)cc(C)c1 | 794 nM
CCOC(=O)CC1CN(Cc2c(C)[nH]c(=O)c(I)c2Sc2cc(C)cc(C)c2)CCO1 (stereo not drawn) | 50 nM
Cc1cc(C)cc(Sc2c(CN)c(C)[nH]c(=O)c2I)c1 | > 10000 nM
CNC(=O)CSCc1c(C)[nH]c(=O)c(I)c1Oc1cc(C)cc(C)c1 | 158 nM
Cc1cc(C)cc(Sc2c(Cn3cccc3)c(C)[nH]c(=O)c2I)c1 | 158 nM
Cc1cc(C)cc(Sc2c(Cn3ccnn3)c(C)[nH]c(=O)c2I)c1 | 50.1 nM
Cc1cc(C)cc(Sc2c(CN(C)CCC#N)c(C)[nH]c(=O)c2I)c1 | 1000 nM
Cc1cc(C)cc(Oc2c(Cn3ccc(N)n3)c(C)[nH]c(=O)c2I)c1 | 125 nM
Cc1cc(C)cc(Sc2c(Cn3nc(-c4ccco4)nc3C)c(C)[nH]c(=O)c2I)c1 | 31.6 nM
Cc1cc(C)cc(Sc2c(CN3CCOC(CC#N)C3)c(C)[nH]c(=O)c2I)c1 (stereo not drawn) | 100 nM

Tested on: not listed separately
Experiment: Selectivity index, ratio of CC50 for human MT4 cells to IC50 for HIV-1 LAI harboring wild type reverse transcriptase infected in human MT4 cells
Format: functional
Conditions: not given
In short: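 Cytotoxicity was measured in mock-infected MT4 cultures (30000 cells/well) given the same compound concentration range, run in parallel with the infected cultures for 5 days at 37 °C, 5% CO2, with MTT viability. CC50 was the concentration reducing viability by 50% versus the drug-free control. SI was CC50 divided by IC50 against HIV-1 LAI.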

Compound | Ratio CC50/IC50
Cc1cc(C)cc(Sc2c(Cn3ccnc3C#N)c(C)[nH]c(=O)c2I)c1 | >31623
Cc1cc(C)cc(Oc2c(CN3CCCC(C(N)=O)C3)c(C)[nH]c(=O)c2I)c1 (stereo not drawn) | >10000
Cc1cc(C)cc(Oc2c(Cn3ccnc3Br)c(C)[nH]c(=O)c2I)c1 | >3981
Cc1cc(C)cc(Sc2c(CSCCc3cnccn3)c(C)[nH]c(=O)c2I)c1 | >39811
Cc1cc(C)cc(Oc2c(Cn3cncc3C)c(C)[nH]c(=O)c2I)c1 | >19952
COCC1CN(Cc2c(C)[nH]c(=O)c(I)c2Sc2cc(C)cc(C)c2)CCO1 (stereo not drawn) | >50119
Cc1cc(C)cc(Sc2c(Cc3ccc[nH]3)c(C)[nH]c(=O)c2I)c1 | >25119
Cc1cc(C)cc(Sc2c(Cn3nc(C)nc3C)c(C)[nH]c(=O)c2I)c1 | >31623
Cc1cc(C)cc(Sc2c(Cn3cnc(C)n3)c(C)[nH]c(=O)c2I)c1 | >125893
Cc1cc(C)cc(Oc2c(CN3CC=CC3)c(C)[nH]c(=O)c2I)c1 | 15848
CCS(=O)(=O)Cc1c(C)[nH]c(=O)c(I)c1Oc1cc(C)cc(C)c1 | >12589
CCOC(=O)CC1CN(Cc2c(C)[nH]c(=O)c(I)c2Sc2cc(C)cc(C)c2)CCO1 (stereo not drawn) | 25119
CNC(=O)CSCc1c(C)[nH]c(=O)c(I)c1Oc1cc(C)cc(C)c1 | >60096
Cc1cc(C)cc(Sc2c(Cn3cccc3)c(C)[nH]c(=O)c2I)c1 | 19953
Cc1cc(C)cc(Sc2c(Cn3ccnn3)c(C)[nH]c(=O)c2I)c1 | >50119
Cc1cc(C)cc(Sc2c(Cn3cccc3C#N)c(C)[nH]c(=O)c2I)c1 | >31623
Cc1cc(C)cc(Sc2c(CN(C)CCC#N)c(C)[nH]c(=O)c2I)c1 | >31623
CCOC(=O)CSCc1c(C)[nH]c(=O)c(I)c1Oc1cc(C)cc(C)c1 | >10000
Cc1cc(C)cc(Oc2c(Cn3ccc(N)n3)c(C)[nH]c(=O)c2I)c1 | >12589
Cc1cc(C)cc(Sc2c(Cn3nc(-c4ccco4)nc3C)c(C)[nH]c(=O)c2I)c1 | >50119
Cc1cc(C)cc(Sc2c(CN3CCOC(CC#N)C3)c(C)[nH]c(=O)c2I)c1 (stereo not drawn) | 25119
Cc1cc(C)cc(Sc2c(CN3CCN(C(=O)c4ccco4)CC3)c(C)[nH]c(=O)c2I)c1 | 398
Cc1cc(C)cc(Oc2c(Cn3ncc4ccccc43)c(C)[nH]c(=O)c2I)c1 | >3981
